# Measurements gathered from unrelated publications.
# Each line is one published result; the experiments were not run side by side.
# Effect on: microbial growth
SMILES,organism,assay,system,conditions,endpoint,result
CCCCCC/C=C\CCCCCCCCCC(=O)CP(=O)(O)O,Bacillus subtilis,,ATCC23857,,MIC,25 µg/mL
CC(C)CCCCCCCCCCCCCCc1cc(O)cc(O)c1,Listeria monocytogenes,,ATCC19115,,IC50,20.3 µM
O=C(NN=Cc1ccc(O)c(Br)c1)c1cccc(Br)c1,Cryptococcus neoformans,broth dilution,,,MIC,0.3 µg/mL
C=CCCCCCCCCC(=O)C(F)(F)P(=O)(O)O,Bacillus subtilis,,ATCC23857,,MIC,200 µg/mL
CCCC[C@H]1CN(c2cccc(OC(F)(F)F)c2)C(=O)CN1Cc1cncn1Cc1ccc(Br)cc1,Cryptococcus neoformans,broth dilution,,,MIC,3 to 6 µM
O=C(CCCCc1ccccc1)CP(=O)(O)O,Bacillus subtilis,,ATCC23857,,MIC,> 200 µg/mL
CCCCCOc1ccc(-c2cc(-c3ccc(C(=O)N[C@H]4C[C@@H](O)[C@@H](O)NC(=O)[C@@H]5[C@@H](O)[C@@H](C)CN5C(=O)[C@H]([C@H](O)CC(N)=O)NC(=O)[C@H]([C@H](O)[C@@H](O)c5ccc(O)c(OS(=O)(=O)O)c5)NC(=O)[C@@H]5C[C@@H](O)CN5C(=O)[C@H]([C@@H](C)O)NC4=O)cc3)no2)cc1,Nakaseomyces glabratus,,,,MIC50,0.06 µg/mL
CCCCCC/C=C\CCCCCCCCCC(=O)NP(=O)(O)O,Bacillus subtilis,,ATCC23857,,MIC,100 µg/mL
CC1(C)S[C@@H]2[C@H](NC(=O)[C@H](N)c3ccccc3)C(=O)N2[C@H]1C(=O)O,Listeria monocytogenes,well diffusion,ATCC7644,60000 µg/mL,inhibition zone,27 mm
CCCCCCCCCCCCCCCCCCCCc1cc(O)cc(O)c1,Bacillus subtilis,,,,IC50,> 200 µM
O=C(CCCCC1CCCCC1)CP(=O)(O)O,Bacillus subtilis,,ATCC23857,,MIC,25 µg/mL
CCOC(=O)c1ccccc1S(=O)(=O)NC(=O)Nc1nc(Cl)cc(OC)n1,Nakaseomyces glabratus,broth dilution,,48 h,MIC50,5.6 µM
C[C@@H]1[C@H](O)[C@@H](C)/C=C/C=C/C=C/C=C/C=C/C=C/C=C/[C@H](O[C@@H]2O[C@H](C)[C@@H](O)[C@H](N)[C@@H]2O)C[C@@H]2O[C@](O)(C[C@@H](O)C[C@@H](O)[C@H](O)CC[C@@H](O)C[C@@H](O)CC(=O)O[C@H]1C)C[C@H](O)[C@H]2C(=O)O,Cryptococcus neoformans,,ATCC90113,,MIC,1.25 µg/mL
CC(C)C(C)CCCCCCCCCCCc1cc(O)cc(O)c1 (stereo not drawn),Listeria monocytogenes,,ATCC19115,,IC50,34.2 µM
CC[C@H](C)C[C@H](C)CCCCCCCCC(=O)N[C@H]1C[C@@H](O)[C@@H](NCCN)NC(=O)[C@@H]2[C@@H](O)CCN2C(=O)[C@H]([C@H](O)CCN)NC(=O)[C@H]([C@H](O)[C@@H](O)c2ccc(O)cc2)NC(=O)[C@@H]2C[C@@H](O)CN2C(=O)[C@H]([C@@H](C)O)NC1=O,Nakaseomyces glabratus,broth dilution,MY1381,,MIC50,0.125 µg/mL
